We go through three compounds from article PMC3253552 (Biochemical and Biophysical Research Communications, 2011).

Bridge positions count the residues as written; N and C are the ends. Square brackets hold non-standard residues; d marks the D form. Peptide text beside a SMILES is read from it. R8 = C=CCCCCCC[C@@](C)(N)C(=O)O; S5 = C=CCCC[C@](C)(N)C(=O)O

The conditions of data set [1]: cited from earlier work.
For data set [2], the system named is pepsin. Nature of the data set: Peptide proteolysis by pepsin, loss of intact peptide by MALDI-TOF MS. Type of data set: in vitro ADME. Conditions: for susceptibility to proteolysis by pepsin (in words): pepsin 0.5 μg/ml, 10% acetic acid pH 2, peptide 500 μg/ml, 37°C, MALDI-TOF MS; for remaining at 24 h, 500 μg/ml: pepsin, pH 2.
Data set [3] in a line: CD spectroscopy of peptide helicity and thermostability. The format is physicochemical. Particulars: peptide 0.1 mg/mL in sodium phosphate buffer pH 7.4, 24°C. An outline of the steps:
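Peptide at 0.1 mg/mL in sodium phosphate buffer, pH 7.4, in a quartz cuvette with 0.2 cm path length. Far-UV CD spectra were scanned from 185 to 240 nm at 24°C. Signal was normalised to mean residue ellipticity to estimate helical content. For thermostability, ellipticity was followed while temperature was raised from 10 to 90°C.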

Data set [4] concerns the target human ABCA1 (Homo sapiens, UniProt O95477). Nature of the data set: Cholesterol efflux from ABCA1 transfected BHK cells. Type of data set: cell-based. Particulars: [3H] cholesterol, 18 h with peptide.
The test system of data set [5] is chymotrypsin. Kind of data set: Peptide proteolysis by chymotrypsin, loss of intact peptide by MALDI-TOF MS. The format is in vitro ADME. Particulars: pH 7.

human ABCA1, sequence (O95477 whole entry): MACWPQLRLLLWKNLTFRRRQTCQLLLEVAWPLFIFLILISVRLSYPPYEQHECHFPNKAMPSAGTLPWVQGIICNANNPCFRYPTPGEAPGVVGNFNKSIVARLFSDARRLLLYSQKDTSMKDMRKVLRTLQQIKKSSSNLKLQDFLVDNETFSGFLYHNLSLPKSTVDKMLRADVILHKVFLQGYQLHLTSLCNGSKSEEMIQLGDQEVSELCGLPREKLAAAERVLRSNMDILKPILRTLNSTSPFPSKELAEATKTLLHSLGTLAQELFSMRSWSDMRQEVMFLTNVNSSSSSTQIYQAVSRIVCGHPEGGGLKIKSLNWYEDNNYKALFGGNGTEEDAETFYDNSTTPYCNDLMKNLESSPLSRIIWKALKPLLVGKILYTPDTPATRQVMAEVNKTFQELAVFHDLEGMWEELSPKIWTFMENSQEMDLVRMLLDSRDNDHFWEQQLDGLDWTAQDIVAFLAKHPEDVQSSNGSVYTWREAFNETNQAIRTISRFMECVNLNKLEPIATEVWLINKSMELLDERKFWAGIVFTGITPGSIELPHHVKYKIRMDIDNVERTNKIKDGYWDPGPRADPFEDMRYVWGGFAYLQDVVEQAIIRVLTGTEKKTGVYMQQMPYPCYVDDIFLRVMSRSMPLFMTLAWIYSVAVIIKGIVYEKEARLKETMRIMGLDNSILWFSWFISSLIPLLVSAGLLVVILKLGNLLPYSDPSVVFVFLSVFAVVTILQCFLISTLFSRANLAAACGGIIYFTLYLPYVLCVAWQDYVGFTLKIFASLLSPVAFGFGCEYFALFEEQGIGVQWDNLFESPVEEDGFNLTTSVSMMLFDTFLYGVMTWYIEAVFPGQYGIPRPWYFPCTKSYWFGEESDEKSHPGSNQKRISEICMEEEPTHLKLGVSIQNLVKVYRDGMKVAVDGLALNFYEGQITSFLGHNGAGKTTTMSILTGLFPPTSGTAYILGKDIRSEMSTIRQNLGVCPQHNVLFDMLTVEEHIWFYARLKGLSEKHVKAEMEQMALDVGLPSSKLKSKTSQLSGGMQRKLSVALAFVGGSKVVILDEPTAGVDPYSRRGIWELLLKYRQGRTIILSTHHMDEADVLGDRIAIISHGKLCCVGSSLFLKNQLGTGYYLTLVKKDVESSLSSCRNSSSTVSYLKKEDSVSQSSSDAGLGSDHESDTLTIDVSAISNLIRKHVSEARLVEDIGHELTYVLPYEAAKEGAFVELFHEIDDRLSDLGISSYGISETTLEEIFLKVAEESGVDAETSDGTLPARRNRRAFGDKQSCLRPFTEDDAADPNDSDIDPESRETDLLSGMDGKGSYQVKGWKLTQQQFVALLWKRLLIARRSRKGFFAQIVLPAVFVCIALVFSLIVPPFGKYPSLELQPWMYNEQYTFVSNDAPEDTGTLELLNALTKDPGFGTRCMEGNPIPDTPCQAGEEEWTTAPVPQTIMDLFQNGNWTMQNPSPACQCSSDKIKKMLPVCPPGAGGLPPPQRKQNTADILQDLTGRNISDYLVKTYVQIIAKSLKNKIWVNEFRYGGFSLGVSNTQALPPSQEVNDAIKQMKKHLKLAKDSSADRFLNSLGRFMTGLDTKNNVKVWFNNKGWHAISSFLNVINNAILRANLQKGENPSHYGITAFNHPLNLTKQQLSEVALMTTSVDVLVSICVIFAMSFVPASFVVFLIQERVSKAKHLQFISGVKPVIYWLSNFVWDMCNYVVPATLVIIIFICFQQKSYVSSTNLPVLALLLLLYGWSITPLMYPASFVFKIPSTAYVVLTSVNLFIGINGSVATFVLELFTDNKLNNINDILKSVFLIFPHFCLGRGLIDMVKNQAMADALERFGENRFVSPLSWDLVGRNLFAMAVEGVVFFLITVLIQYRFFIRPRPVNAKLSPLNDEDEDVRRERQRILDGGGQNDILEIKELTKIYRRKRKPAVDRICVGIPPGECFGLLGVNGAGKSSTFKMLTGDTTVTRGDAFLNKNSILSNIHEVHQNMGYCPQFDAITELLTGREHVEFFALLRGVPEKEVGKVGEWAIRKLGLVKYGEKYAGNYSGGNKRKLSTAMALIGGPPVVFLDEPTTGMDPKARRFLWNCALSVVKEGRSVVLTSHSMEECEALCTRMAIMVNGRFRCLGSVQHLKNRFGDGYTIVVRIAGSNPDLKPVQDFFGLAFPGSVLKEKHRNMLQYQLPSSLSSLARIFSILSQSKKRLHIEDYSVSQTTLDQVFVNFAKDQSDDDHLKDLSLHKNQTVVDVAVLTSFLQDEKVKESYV

On to “apoA-I: full length apolipoprotein, the main protein on High Density Lipoproteins”, for which, in data set [1] (apoA-I associated with lipids), the “helicity when associated with lipids” value was “over 67%”. Moreover, the “helicity in the lipid-free state” value in data set [1] (lipid-free apoA-I) is “about 48%”.
In general, amount remaining refers to the share of the starting amount still present when the sample was taken. On to `CC(=O)N[C@H](C(=O)N[C@@H](CC(C)C)C(=O)N[C@@H](CC(=O)O)C(=O)N[C@@H](CO)C(=O)N[C@@H](Cc1ccccc1)C(=O)N[C@@H](CCCCN)C(=O)N[C@H](C(=O)N[C@@H](CO)C(=O)N[C@]1(C)CCCCCCC=CCCC[C@@](C)(C(=O)N[C@H](C(=O)N[C@@H](CCCCN)C(=O)N[C@@H](CCCCN)C(=O)N[C@@H](CC(C)C)C(=O)N[C@@H](CC(N)=O)C(=O)N[C@H](C(=O)N[C@@H](CCC(N)=O)C(N)=O)[C@@H](C)O)[C@@H](C)O)NC(=O)[C@H](CCC(=O)O)NC(=O)[C@H](CCC(=O)O)NC(=O)[C@H](CC(C)C)NC(=O)[C@H](C)NC(=O)[C@H](CO)NC(=O)[C@H](CC(C)C)NC1=O)C(C)C)C(C)C` [S2A10] (Ac-VLDSFKVS[R8]LSALEE[S5]TKKLNTQ-NH2; staple 9-16), for which, in data set [2], the “susceptibility to proteolysis by pepsin (in words)” value is reported as “resistant to proteolysis” and the amount remaining at 24 h, 500 μg/ml came out at 12.2%. Moreover, the “helicity in aqueous buffer at 24°C” value in data set [3] is reported as 97%. Besides, the “increase in cholesterol efflux by the ABCA1 transporter compared to A10” value in data set [4] is given as > 10 fold. For the same compound, the share remaining at 24 h, 500 μg/ml in data set [5] came out at 3.8%.
For `CC(=O)N[C@H](C(=O)N[C@@H](CC(C)C)C(=O)N[C@@H](CC(=O)O)C(=O)N[C@@H](CO)C(=O)N[C@@H](Cc1ccccc1)C(=O)N[C@@H](CCCCN)C(=O)N[C@H](C(=O)N[C@@H](CO)C(=O)N[C@@]1(C)CCCC=CCCC[C@@](C)(C(=O)N[C@@H](CCC(=O)O)C(=O)N[C@@H](CCC(=O)O)C(=O)N[C@@H](Cc2ccc(O)cc2)C(=O)N[C@H](C(=O)N[C@@H](CCCCN)C(=O)N[C@@H](CCCCN)C(=O)N[C@@H](CC(C)C)C(=O)N[C@@H](CC(N)=O)C(=O)N[C@H](C(=O)N[C@@H](CCC(N)=O)C(N)=O)[C@@H](C)O)[C@@H](C)O)NC(=O)[C@H](C)NC(=O)[C@H](CO)NC(=O)[C@H](CC(C)C)NC1=O)C(C)C)C(C)C` [S1A10] (Ac-VLDSFKVS[S5]LSA[S5]EEYTKKLNTQ-NH2; staple 9-13), in data set [2], the “susceptibility to proteolysis by pepsin (in words)” value is given as “resistant to proteolysis” and the share remaining at 24 h, 500 μg/ml worked out at 0.4%. For the same compound, the “helicity in aqueous buffer at 24°C” value in data set [3] stood at 62%. For the same compound, the “increase in cholesterol efflux by the ABCA1 transporter compared to A10” value in data set [4] is reported as > 10 fold. For the same compound, the amount remaining at 24 h, 500 μg/ml in data set [5] was found to be 0.6%.
